This is a sample that favours compounds with a hit; in the whole collection about 2.4% have one here.
NTR1 agonist – agonists of human NTR1, primary screen, imaging, U2OS cells, beta-arrestin-GFP, high content; Neurotensin receptor type 1 (Homo sapiens), P30989; NTR1-U2OS beta-arrestin-GFP spot imaging, agonist mode; activation, % at 20 µM; actives 0.17% (n = 330,000); AID 493036, 2011;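 active = activation at or above 40% of the spot to cytoplasm intensity ratio, with at least 20 cells analyzed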;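 also: 0% = DMSO without peptide and 100% = 100 nM NTR1 peptide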
H9c2 TAG inh – inhibitors of triacylglycerol accumulation, primary screen, cell-based, uHTS, fluorescence, H9c2; H9c2 cells, Nile Red lipid (TAG) fluorescence; cells loaded with 200 µM oleic acid; inhibition, % at 12.5 µM; actives 0.66% (n = 230,000);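 active = pattern-corrected inhibition of lipid staining of at least 50% with the nuclear-stain viability signal not falling by more than 50%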;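 also: 0% = DMSO wells and 100% = triacsin C control wells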
aDG glyco up – activators of alpha-DG glycosylation, primary screen, uHTS, Pro5-aDG cells, AlphaScreen. alpha-DG glycosylation AlphaScreen (IIH6); 0% Pro5, 100% B10-LARGE cell signal. actives 0.22% (n = 360,000). activation, % at 10 µM;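 active = activation of at least 8% versus controls, or a plate z-score of at least 8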;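 also: Pro5 are CHO cells carrying HIG-tagged alpha-DG that lacks glycosylation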
MC4R ag barr – MC4R agonists recruiting beta-arrestin, primary screen, cell-based, luminescence, agonist arm of biased-ligand search; U2OS MC4R beta-arrestin complementation; percent of melanotan II response, DMSO zero; activation, % at 8.9 µM; actives 0.98% (n = 360,000); Melanocortin receptor 4 (Homo sapiens), P32245;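 active = activation above a per-plate cutoff, the mean activation of sample wells on that plate plus 3 SD, cut at about 8% in these data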
Target sequence (P32245 whole entry, looked up): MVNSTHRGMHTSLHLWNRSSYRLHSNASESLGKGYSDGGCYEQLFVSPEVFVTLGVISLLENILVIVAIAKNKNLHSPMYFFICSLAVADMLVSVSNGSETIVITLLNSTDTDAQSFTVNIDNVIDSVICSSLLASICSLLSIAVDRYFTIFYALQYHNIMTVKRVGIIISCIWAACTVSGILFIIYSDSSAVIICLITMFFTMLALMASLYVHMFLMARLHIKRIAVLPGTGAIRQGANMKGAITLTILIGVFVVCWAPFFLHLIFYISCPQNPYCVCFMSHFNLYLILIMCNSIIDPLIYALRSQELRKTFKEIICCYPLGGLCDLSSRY
TbMetRS inhib – T. brucei MetRS inhibitors, primary screen, biochemical, luminescence; methionyl-tRNA synthetase (Trypanosoma brucei brucei); purified T. brucei MetRS, ATP depletion, Kinase-Glo luminescence; inhibition, % at 11.9 µM; actives 0.4% (n = 360,000);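 active = inhibition above a per-plate cutoff of the control wells' mean inhibition plus 3 SD, cut at about 5.5% in these data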;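 also: 0% = DMSO wells median and 100% = median of wells with control inhibitor compound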
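Dosing: 11.9 µM single point; system: parasite MetRS enzyme; technique: luminescence of leftover ATP; times: 15 min enzyme-compound preincubation, 2 h reaction, 10 min detection, 25 °C; replicates: each compound tested once; read-out basis: percent inhibition relative to median high and low control wells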
MC4R antag cAMP – MC4R antagonists of cAMP signaling, primary screen, cell-based, TR-FRET, antagonist arm of biased-ligand search. MC4R-expressing cells, MTII-stimulated cAMP, LANCE TR-FRET. AID 540295, 2011. Melanocortin receptor 4 (Homo sapiens), P32245. actives 0.48% (n = 360,000). inhibition, % at 6.5 µM;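 active = inhibition above its plate's cutoff, the mean of tested wells on that plate plus 3 SD, cut at about 29% in these data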;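 also: 0% = Melanotan II alone and 100% = Melanotan II plus saturating MCL0020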
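System: U2OS-MC4R stable cell line; Technique: Eu-cAMP/anti-cAMP TR-FRET, emission 671 nm; Repeats: single well per compound; Also added: Melanotan II; Dosing: one concentration, 6.5 µM nominal; Schedule: 30-min compound, 1-h challenge, 1-h detection, room temperature.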
MC4R barr ag – MC4R beta-arrestin agonists, retest, confirmation, cell-based, luminescence, U2OS. activation, % at 8.9 µM. actives 31% (n = 2,400). shares compounds with MC4R ag barr. U2OS MC4R beta-arrestin recruitment; scaled DMSO 0%, Melanotan II 100%;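 active = mean activation across replicates above the hit cutoff set in the earlier primary screen, cut at about 8% in these data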
MOR DOR agonist – agonists of MOR-DOR heterodimerization, counter-screen for MC4R biased agonist project, cell-based, luminescence | activation, % at 9.2 µM | U2OS PathHunter beta-arrestin, beta-gal luminescence; percent of deltorphin B response, DMSO zero | shares compounds with MC4R ag barr | AID 602194, 2012 | actives 5.8% (n = 2,400);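 active = mean activation across replicates exceeds the hit threshold derived in the earlier primary screen, cut at about 18% in these data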;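 also: 100% = deltorphin B at 0.9 µM final and 0% = DMSO alone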
* = called active by the depositor; nt = no result shown.

SMILES	NTR1 agonist	H9c2 TAG inh	aDG glyco up	MC4R ag barr	TbMetRS inhib	MC4R antag cAMP	MC4R barr ag	MOR DOR agonist
Cc1ccccc1Cn1ccc(NC(=O)c2cc3nc(-c4ccco4)cc(C(F)(F)F)n3n2)n1	9.4	nt	0.0	14.8*	0.3	10.8	-1.1	5.2
COc1ccc(C(=O)OCC(=O)NC(=O)Nc2ccccc2F)c(OC)c1	-0.7	18.9	1.0	24.6*	0.1	-7.7	2.3	14.7
CN1CCOc2c1cnn(CCO)c2=O	nt	nt	0.0	nt	-0.6	nt	nt	nt
Nc1ncnc2c1ncn2[C@@H]1O[C@H](C(=O)Nc2cc(C(F)(F)F)cc(C(F)(F)F)c2)[C@@H](O)[C@H]1O	nt	nt	0.0	nt	0.0	nt	nt	nt
NC1=C(Br)C(=O)c2ncccc2C1=O	nt	117.0	0.6	-0.9	0.4	-19.9	nt	nt
Cc1cccn2c(=O)c3cc(C(=O)NCc4ccco4)c(=N)n(CCc4ccccc4)c3nc12	15.6	41.7	0.8	0.0	0.0	21.4	nt	nt
CCN1CCC(O)(/C=C/c2ccc(C(C)C)cc2)C(C(=O)/C=C/c2ccc(C(C)C)cc2)C1 (configuration not stated)	nt	66.2*	-0.4	11.7*	0.0	4.0	17.4*	13.7
O=C(NC(=S)Nc1ccccc1O)c1ccc(-c2ccc(Cl)cc2)o1	0.8	-3.6	-0.2	30.5*	-0.9	1.9	2.0	9.6
COc1ccc(NC(=O)c2cccc3c(Br)cccc23)cc1	2.1	-13.7	0.0	11.6*	-0.7	5.4	-1.6	5.2
Cc1cccc(C)c1NC(=O)COC(=O)CSc1nnc(N)s1	1.2	nt	-0.1	2.6	-0.2	21.1	nt	nt
Cc1cccc(C)c1OCC(=O)OC/C(O)=C(\C#N)c1nc2ccccc2[nH]1	5.1	nt	-0.4	20.8*	-0.7	2.9	5.1	8.5
Cc1ccc(OCCn2c(C)c(/C=N/n3cnnc3)c3ccccc32)cc1	3.2	17.1	-0.2	16.4*	0.3	-1.5	4.1	5.8
O=C(COC(=O)c1n[nH]c2ccccc12)NC(=O)NC12CC3CC(CC(C3)C1)C2	7.7	-5.7	-0.2	18.3*	-0.5	1.8	2.9	6.7
Cc1sc2nc(SCC(=O)Nc3ccccc3F)[nH]c(=O)c2c1C	1.0	nt	-0.1	11.8*	0.2	-1.9	2.3	3.5
COc1ccc(CCN2C(=O)COc3ccccc3C2C(=O)Nc2ccc3c(c2)OCCO3)cc1OC (configuration not stated)	nt	nt	-0.1	nt	-0.2	nt	nt	nt
Cc1cccc(N2CCN(C(=S)Nc3ccc4nc(N5CCN(C)CC5)cc(C)c4c3)CC2)c1C	nt	89.0	-0.3	10.6*	0.8	6.7	12.9*	13.0
Cc1cc2c(cc1C)-c1c(ssc1=Nc1ccc(S(N)(=O)=O)cc1)C(C)(C)N2	9.0	3.1	0.4	-1.9	-0.4	16.1	nt	nt
CCOC(=O)Cn1nc(Cc2ccccc2)c2ccccc2c1=O	-1.3	24.1	0.1	3.3	-0.9	-6.5	nt	nt
O=C(Nc1ccc2c(c1)Cc1ccccc1-2)c1ccccc1F	-0.2	-10.5	0.0	10.7*	-0.1	5.9	1.2	4.9
CC(C)(C)OC(=O)CNC(=O)c1nc[nH]c1C(=O)NCc1ccccc1	0.3	11.7	-0.2	1.1	-0.7	3.9	nt	nt
CCN1CCN(CCCNC(=O)c2ccc(/C=C3/Oc4ccccc4N(Cc4cccc(C)c4)C3=O)cc2)CC1	15.0	nt	1.4	-4.0	-0.4	0.6	nt	nt
CC(=O)Nc1cc(-c2ccc(S(C)(=O)=O)cc2)cn2c(-c3ccc(F)c(Cl)c3)cnc12	nt	12.8	-0.2	19.5*	-0.1	11.5	16.9*	3.6
COc1ccc(-c2cc(NC(C)=O)c3ncc(-c4cccc(C(F)(F)F)c4)n3c2)c(OC)c1	nt	2.8	0.0	25.9*	-0.3	1.3	25.5*	3.3
COc1ccc(-c2ccc(C#N)c(SCC(=O)NCc3ccco3)n2)cc1OC	-0.5	-3.7	0.3	16.2*	-0.1	-3.5	-0.6	6.5
CCCN(CCC)CCNC(=O)c1cc2c(-c3ccc(Cl)cc3)nn(C)c2s1	13.1	nt	-0.2	10.6*	-1.1	-2.2	9.0*	9.3
SMILES	NTR1 agonist	H9c2 TAG inh	aDG glyco up	MC4R ag barr	TbMetRS inhib	MC4R antag cAMP	MC4R barr ag	MOR DOR agonist
O=C(Nc1ccc(CSc2ccccc2)cc1)c1ccccc1	-1.1	-18.0	0.3	-1.8	-0.2	5.3	nt	nt
COc1ccc(OCc2n(CC(=O)OC3CC(C)CCC3C(C)C)c3ccccc3[n+]2C)cc1 (configuration not stated)	27.9	39.1	0.0	38.4*	-1.2	-5.8	10.6*	9.0
O=C(COC(=O)c1n[nH]c2ccccc12)NC(=O)NC1CCCC1	1.5	-5.6	2.1	-1.8	-0.6	1.9	nt	nt
CC(C)(C(=O)N1CCC1(C)C(=O)NS(=O)(=O)c1ccccc1Cl)c1ccccc1 (configuration not stated)	nt	-13.0	0.1	-0.2	-0.3	14.7	nt	nt
CCC(C)CN1C(=O)CN(S(C)(=O)=O)CC1(C)C(=O)NC(C)C (configuration not stated)	nt	nt	0.0	nt	-0.2	nt	nt	nt
CCC(C)(C)c1ccc(OCCCC[n+]2cccc(C)c2C)c(C(C)(C)CC)c1	12.1	96.0	0.3	22.8*	-1.3	3.0	21.6*	15.4
Cc1nn(-c2nc3ccccc3s2)c(N)c1Sc1ccc(F)cc1	0.3	nt	0.0	14.7*	0.0	0.2	1.3	3.6
CC1(C(=O)N2Cc3ccccc3C2)CCN1C(=O)Cc1ccccc1 (configuration not stated)	nt	22.4	-0.3	-2.6	-0.1	5.0	nt	nt
COc1cc(CN2CCC(C(=O)NC(c3ccc(F)cc3)c3ccc4ccccc4n3)CC2)cc(OC)c1 (configuration not stated)	nt	47.6	3.2	0.5	-0.1	1.1	nt	nt
O=C(Nc1ccc2c(c1)Cc1ccccc1-2)c1ccc(Br)o1	3.4	3.1	-0.5	10.3*	-0.7	2.8	-1.2	4.4
CCOC(=O)c1c(C)[nH]c(C(=O)CSc2ccc(Cl)cc2)c1C	2.3	nt	0.0	25.0*	-1.1	-4.3	16.1*	6.0
Cc1ccccc1NC(=O)c1cc2c(=O)n3cccc(C)c3nc2s1	2.4	nt	-0.1	19.4*	-0.1	8.0	4.5	7.8

Screens: PubChem, several laboratories
